Assay: Toxicity liver stage against HepG2, at 10uM
Type: cell-based
Design: test concentration 10 uM, cell line HepG2-A16-CD81EGFP
Settings: human, HepG2-A16-CD81EGFP cells; read-out: INHIBITION
In short: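 Uninfected HepG2-A16-CD81EGFP cells, 3 × 10^3 per well, 1536-well, plated on prespotted compound at 10 μM final, parasite-free screening media added to match infected plates; puromycin 10 μM positive, DMSO 0.5% negative; run in parallel with 48 h PbLuc assay at 37 °C, 5% CO2; viability by CellTiter-Glo luminescence, normalized to controls.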

Structure (SMILES) | cytotoxicity at 10 µM [%]
Cc1ccc2nc3n(c2c1)[C@@H](CNCc1nccs1)COC3 | -4.31
CC(=O)N1N=C(c2ccco2)OC1C(=O)N(CC(C)C)CC(C)C (configuration not stated) | -1.31
CSCC[C@H](NC(=O)CCn1ccc2c(Cl)cccc21)C(=O)O | 2.42
O=C(Nc1ccccn1)c1csc(NC2CCCC2)n1 | 9.09
CS(=O)(=O)N1CCC(CNC(=O)C2CCCC2)CC1 | 1.2
CC(=O)N1CCC2(CC1)CN(C(=O)c1ccc3c(c1)OCCO3)C2 | 9.15
CN1C(=O)CC[C@@H]2[C@H]1CCN2S(=O)(=O)c1cccs1 | -1.54
CCOCC1CN(c2ncc(F)cn2)Cc2cn(CC)nc21 (configuration not stated) | 8.31
O=C(c1ccnnc1)N1CCc2onc(CN3CCCC3)c2C1 | 7.31
CN(C)CCN1CCN(CC2CC2)c2ncccc2C1 | -3.03
Cc1cccc(N2CC3(CCN(S(=O)(=O)c4ccccc4)C3)CC2=O)c1 (configuration not stated) | 11
Cn1nccc1C(=O)N1CCCC2(CCN(c3ccsc3)C2=O)C1 (configuration not stated) | -121
Cc1nccc([C@@H]2C[C@@H]3CCN(Cc4cccs4)C[C@H]3O2)n1 | -143
CN1CCN(c2nc(O)c3c(-c4ccccn4)ccnc3n2)CC1 | -6.6
Cc1ccc(OCc2ccc(C(=O)O)s2)cc1C | 9.18
COCC(=O)N1CCCCC1c1ccncn1 (configuration not stated) | -27.8
CCC(CC)c1cc(C(=O)N2CCN(C(C#N)C(C)C)CC2)on1 (configuration not stated) | 1.87
O=C(CCC1CCCC1)N1CCC(O)(C(F)(F)F)C1 (configuration not stated) | -0.0394
COC(=O)C1CCCCN1C(=O)c1ccc(N(C)C)cc1F (configuration not stated) | 5.97
COc1ccc(C)cc1CN(C)CC(N)=O | -0.691
CC(Cc1ccc(C(F)(F)F)cc1)C(=O)N1CCCS1(=O)=O (configuration not stated) | -1.01
CC(NC(=O)CCNC(=O)c1ccoc1)c1ccccc1 (configuration not stated) | 5.66
CC(C)c1nccn1CCC(=O)NCC(C)(O)c1ccco1 (configuration not stated) | 1.23
CC(C)N1CCCC(CNC(=O)c2ccnc(-n3ccnc3)c2)C1 (configuration not stated) | -6.23

Structure (SMILES) | cytotoxicity at 10 µM [%]
O=C(Cc1cccs1)NCc1ccnc(OC2CCOCC2)c1 | -1.22
CCOCCOC(C)C(=O)Nc1ccc2c(ccn2CC)c1 (configuration not stated) | 3.99
CN(C)CCN1CCC(NC2CSCCc3ccccc32)CC1 (configuration not stated) | -8.77
O=C(Nc1cccc(N2CCN(CC3CC3)CC2)c1)N1CCCC1 | 0.441
O=C(NCc1ccccc1Cn1cncn1)N1CCCC1 | -5
COc1ccccc1CNC(=O)CNc1ccccc1C(C)=O | 4.7
CC(C1CC1)n1nccc1NC(=O)CN(C)C(=O)OC(C)(C)C (configuration not stated) | 0.258
Cc1cccc(C(C)(C)CNC(=O)CCSc2nnnn2C)c1 | -1.09
CC(=O)N1CCN(Cc2nnc(C(C)(C)C)o2)CC1 | -0.549
Cc1nc(O)cc(CN2CC=C(c3cnn(C(C)(C)C)c3)CC2)n1 | -7.17
CCc1nnsc1C(=O)NCCC1CN(C(C)C)CCO1 (configuration not stated) | -7.07
Cc1cc(C(=O)N2CCc3c(nc(-c4ccncc4)[nH]c3=O)C2)no1 | -1.28
Cc1cc(C2CCC2)nc(N2CCC3(CCNC(=O)CC3)CC2)n1 | -10.1
CCn1ncnc1C1CC(=O)NCc2nc(N3CCCC3)sc21 (configuration not stated) | -2.4
Cc1cc(C)c2nc(CN(C)C(C)c3ccncn3)cc(O)c2c1 (configuration not stated) | 4.11
COC1CCN(S(=O)(=O)NCC2COc3ccccc3C2)CC1 (configuration not stated) | -1.08
CN(Cc1csc(-c2cccs2)n1)C(=O)CCn1ccccc1=O | 22.7
Cc1csc(N2CCCN(C(=O)C3(C#N)CCCC3)CC2)n1 | -1.01
Cc1nc(C2CCCN2C(=O)c2cc3c(s2)CCCC3)no1 (configuration not stated) | -11.2
Cc1noc(C)c1CN1CCn2cc(CN3CCCCC3)nc2C1 | 8.95
CC(C)NC1CCc2c(ccc(=O)n2CCN(C)C)C1 (configuration not stated) | -1.7
CC(C)(C)c1n[nH]cc1CNC1CCC(C(F)(F)F)CC1 (configuration not stated) | 4.25
CC(C)NC1CC2(CCNCC2)c2cc(F)ccc21 (configuration not stated) | -9.05

Reference: ChEMBL document CHEMBL4513216, “Probing the Open Global Health Chemical Diversity Library for Multistage-Active Starting Points for Next-Generation Antimalarials” (ACS Infect Dis, 2020)
